Compound activity (PubChem BioAssay)
Most compounds without a hit are left out; they make up all but 9.6% or so of the library.
PMI act satM6P: activators of human phosphomannose isomerase at near-saturating mannose 6-phosphate. P34949. coupled PMI enzyme assay, resazurin fluorescence, 20 min; stronger effect = higher value; 1 = untreated enzyme, 0 = substrate-free blank. activation factor at 20 µM. actives 0.34% (n = 190,000). AID 1216;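 active = activation factor of 2 or more at 20 µM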
Target sequence (P34949 whole entry, looked up): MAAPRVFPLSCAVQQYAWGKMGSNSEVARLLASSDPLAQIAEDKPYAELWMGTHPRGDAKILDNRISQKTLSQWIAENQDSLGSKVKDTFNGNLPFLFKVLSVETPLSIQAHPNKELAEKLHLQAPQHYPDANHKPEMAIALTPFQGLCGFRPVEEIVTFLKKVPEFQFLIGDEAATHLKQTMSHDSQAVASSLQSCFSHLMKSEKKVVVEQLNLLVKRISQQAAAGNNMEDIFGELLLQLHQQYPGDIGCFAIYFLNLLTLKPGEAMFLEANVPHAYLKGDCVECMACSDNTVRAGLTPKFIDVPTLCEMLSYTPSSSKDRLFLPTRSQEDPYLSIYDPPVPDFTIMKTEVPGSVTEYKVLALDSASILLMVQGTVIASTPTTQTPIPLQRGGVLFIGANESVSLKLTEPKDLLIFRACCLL
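assay system = human phosphomannose isomerase with PGI, G6PDH, diaphorase coupling enzymes | quantity = 15 ng/mL PMI | incubation = enzyme reaction with compound 20 min at room temperature | medium = HEPES pH 7.4 buffer with MgCl2 and Tween-20 | compound dosing = one concentration, 20 µM, in 1% DMSO | measured by = Diaphorase-driven resazurin-to-resorufin fluorescence, excitation 544, emission 590 nm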
bCat KO growth: beta-catenin-lacking colon tumor cell growth suppression; actives 1.5% (n = 140,000); HCT116 beta-catenin knockout viability, CellTiter-Glo, 60 h; stronger effect = lower value; AID 818; viability, % at 10 µM;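 active = viability at or under a set limit, the compound median less 4 SD, cut at about 6% in these data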;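 note: 0% = Hyamine 1622 control at 20 µM and 100% = untreated cell control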
PMI act: increases human mannose-6-phosphate isomerase activity; activation factor at 20 µM; P34949; actives 0.005% (n = 190,000); purified human PMI, coupled resazurin fluorescence, 20 min; stronger effect = higher value; 1 = vehicle control, 0 substrate-free wells;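 active = activation factor of 2 or more at 20 µM, relative to plate controls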
PTEN del growth: PTEN-deleted cell growth suppression. HCT116 PTEN-null viability, CellTiter-Glo, 60 h; stronger effect = lower value. viability, % at 10 µM. actives 1.2% (n = 140,000). AID 827;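 active = viability at or below a set limit, 4 SD under the median of all tested compounds, cut at about 3.7% in these data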;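 note: PTEN knockout HCT116 line with beta catenin targeted HCT116 as companion control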
L major viab: reduces viability of Leishmania major promastigotes; actives 9% (n = 200,000); resazurin fluorescence viability; inhibition, % at 10 µM; in the data active = inhibition above about 50%;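 note: promastigotes grown with compound for 44 hours at 28 °C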
The depositor's hits bear a star; x = no result given.

SMILES	PMI act satM6P	bCat KO growth	PMI act	PTEN del growth	L major viab
CCCN(CCC)CCNC(=S)Nc1ccc2nc3n(c(=O)c2c1)CCCCC3	0.9	x	1	x	11
O=C(Nn1cnc2ccccc2c1=O)c1ccc([N+](=O)[O-])cc1	0.9	x	1	x	-1
CCN(CC)S(=O)(=O)c1ccc(C(=O)NNC(=O)C2CCN(S(=O)(=O)c3ccc(Cl)cc3)CC2)cc1	1	90	0.9	88	-4
CCCCN(C)Cc1c(C)[nH]c2c(Cl)cccc2c1=O	0.9	87	0.8	90	100*
CCOc1ccc(S(=O)(=O)NCCCN2CCOCC2)cc1	1	89	1	107	92*
CC(C(=O)N1CCCc2c1c(=O)oc1ccc(O)cc21)N1CCc2ccccc2C1 (configuration not stated)	0.3	95	1	80	95*
COc1ccc(-c2cnnc(N/N=C/c3c(C)nn(-c4ccccc4)c3Cl)n2)cc1	0.9	4.7*	0.8	2.9*	1
Cc1ccc(/C=C2\C(=O)Nc3ccccc32)o1	0.9	9	1.1	5	99*
CC1CN(CCCCOc2ccc(F)cc2)CC(C)O1 (configuration not stated)	1.1	x	1.1	x	85*
O=C(c1cc2nc(-c3ccc(F)cc3)cc(C(F)(F)F)n2n1)N1CCCCC1c1cccnc1 (configuration not stated)	1	x	1	x	96*
CSc1nc2oc3c(c2c2nncn12)CC(C)(C)SC3	2.6*	87	1.4	82	25
CC(C)(C)C1CCC(OCC(O)CN2CCN(Cc3ccccc3)CC2)CC1 (configuration not stated)	1.2	74	1.1	80	91*
c1ccc2c(c1)[nH]c1c(N3CCCC3)ncnc12	0.9	18	0.8	25	58*
CN1CCN(c2ccc(-c3ccnn3C(=O)Nc3cccc(C(F)(F)F)c3)cc2)CC1	0.9	x	0.8	x	3
O=C(C1CCC(Cn2c(=S)[nH]c3ccccc3c2=O)CC1)N1CCN(c2ccccn2)CC1 (configuration not stated)	0.9	x	0.9	x	99*
NC(=O)c1ccc(N2CCN(S(=O)(=O)c3ccccc3)CC2)c([N+](=O)[O-])c1	0.9	x	0.9	x	-5
Cc1onc(-c2c(F)cccc2Cl)c1C(=O)OCn1nnc2ccccc2c1=O	0.9	91	1.1	86	99*
COc1ccc(CC2(CO)CCN(C(C)Cc3ccc(Cl)cc3)CC2)cc1 (configuration not stated)	0.9	x	0.9	x	86*
CCOC(=O)c1sc2c(c1C)C(c1cccs1)C1=C(CCCC1=O)N2 (configuration not stated)	0.8	68	0.9	86	64*
CC1CC(=O)C2=C(C1)Nc1ccccc1SC2c1ccc(F)cc1 (configuration not stated)	0.8	80	0.9	67	68*
Cc1ccccc1OCc1nc2ccccc2c(=O)n1/N=C/c1cn[nH]c1-c1ccccc1	0.9	34	0.9	31	100*
CCOC(=O)c1cc2occc2n1CC(=O)Nc1ccc(OC)cc1OC	0.9	92	1	89	0
COC(=O)CN(c1cccc(F)c1)S(C)(=O)=O	1	103	1	106	-1
CC(=O)c1c(C(C)=O)c(C)n(-c2cccc([N+](=O)[O-])c2)c1C	1	100	1.1	107	29
C=C(C)COc1ccc(-c2n[nH]c(C)c2-c2ccc(OC)cc2)c(O)c1	1.1	1.3*	1	1.4*	47
SMILES	PMI act satM6P	bCat KO growth	PMI act	PTEN del growth	L major viab
Cn1/c(=N/NC(=O)c2ccccc2F)sc2ccccc21	1	x	1	x	-8
CCCCN(C)C/C(O)=C(\C#N)c1nc(-c2ccccc2)cs1	1.1	102	1	92	-3
CCN(CC)CC(=O)n1c2c(c3ccccc31)CCCC2	1.1	90	1.1	87	-4
COc1ccc(NS(=O)(=O)c2cccc(-c3nnc(-c4ccccc4)o3)c2)cc1	0.9	97	0.8	91	16
CCOc1ccc(/C=N/NC(=O)c2[nH]ncc2Br)c(O)c1	1.2	x	1	x	99*
O=C(COC(=O)C(Cc1ccccc1)NC(=O)c1ccccc1)c1ccccc1 (configuration not stated)	0.8	92	0.9	92	-5
COc1ccc(S(=O)(=O)NC(N)=NCCc2ccccc2)cc1	1	x	1.1	x	-8
